Measured values from ChEMBL document CHEMBL1124114, “Peripherally acting enkephalin analogues. 1. Polar pentapeptides” (J Med Chem, 1988).
Numbered stars: 1 amine (or outer) side, 2 acyl side, 3 side chain; on linkers, the order of the positions; unused ones are H or OH. Square brackets hold non-standard residues; d marks the D form. Peptide text beside a SMILES is read from it. * marks the point of attachment. Phe(4-NO2) = N[C@@H](Cc1ccc([N+](=O)[O-])cc1)C(=O)O; Tyr(Nα-amidino) = N=C(N)N[C@@H](Cc1ccc(O)cc1)C(=O)*; X1 = O=C([C@@H](CSS(=O)(=O)O)N[*:1])[*:2]; X3 = O=C([C@@H](CCS(=O)(=O)O)N[*:1])[*:2]; X2 = C[S+](C)CC[C@@H](N[*:1])C(=O)[*:2]

How the values were obtained:
Type in all cases: functional
Mus musculus [1] = species on record: Mus musculus; assay: Effective dose was measured in hot plate test.
Method in brief: (§1)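 Male CFLP mice (Hacking and Churchill), groups of five to six, placed on copper plate at 55 °C; endpoint paw licking/shaking or jumping, 30-s cut-off. Drugs sc, 10 mL kg⁻¹. ED50 = dose doubling response latency vs vehicle, by parallel-line probit analysis.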

Mus musculus [2] = assay: In vivo inhibition of Acetic acid-induced writhing in mice (sc)
Method in brief: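 Male TFW Tuck mice, five to six per group; acetic acid (0.6%) ip, 25 mL kg⁻¹; writhes counted for 5 min from 15 min after irritant. Compounds sc, 10 mL kg⁻¹. ED50 = dose giving 50% fewer writhes than vehicle, by linear regression.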

Cavia porcellus = species on record: Cavia porcellus; assay: In vitro opioid activity of compound in the GPI (guinea pig ileum) by determination of inhibition of electrically induced contractions
Method in brief: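 Terminal ileum segments from 300-350 g guinea pigs in 20-mL bath, 1-g tension, Krebs' bicarbonate gassed 95% O2/5% CO2. Coaxial stimulation 0.1 Hz, 0.5 ms, supramaximal voltage; isotonic recording of contractions. Dose-response curves with 15-min washout between doses; opioid nature checked by reversal with naloxone (1 μg mL⁻¹).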

Mus musculus [3] = assay: In vivo inhibition of phenyl-1,4-benzoquinone(PBQ) -induced writhing in mice (sc)
Method in brief: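 Female CD1 Charles River mice, groups of five to six; PBQ 2.5 mg kg⁻¹ ip (10 mL kg⁻¹). Drug or vehicle sc 30 min before PBQ; writhes (abdominal contractions/hind-limb extensions) counted 2.5 min starting 10 min post-PBQ. ED50 = dose halving writhes vs vehicle, from linear regression.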

[4] = Dose ratio in the presence / absence of N-methyl-nalorphine (11.5 mg/kg) in acetic acid (AA) writhing
Method in brief: (§2)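 Male TFW Tuck mice, groups of five to six; acetic acid (0.6%) ip at 25 mL kg⁻¹; writhes counted 5 min starting 15 min post-irritant. N-methylnalorphine 11.5 mg kg⁻¹ ip 20 min before sc agonist (both 10 mL kg⁻¹). ED50 by linear regression (50% writhe reduction vs vehicle); dose ratio = shift of parallel regression lines with/without antagonist.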

[5] = Dose ratio in the presence/absence of N-methyl-nalorphine (11.5 mg/kg) in acetic acid (AA) writhing; method in brief: as §2
Mus musculus [6] = assay: Effective dose was measured in hot plate test; no effect 25 mg/kg; method in brief: as §1

| Compound | ED50 (Mus musculus [1]) | ED50 (Mus musculus [2]) | IC50 for inhibition of electrically induced contractions (Cavia porcellus) | ED50 (Mus musculus [3]) | Ratio [4] | Ratio [5] | ED50 at 25 mg/kg (Mus musculus [6]) |
| --- | --- | --- | --- | --- | --- | --- | --- |
| NC(=O)[C@@H]1CCCN1C(=O)[C@H](Cc1ccc([N+](=O)[O-])cc1)NC(=O)CNC(=O)[C@@H](CCC(=O)O)NC(=O)[C@@H](N)Cc1ccc(O)cc1 | 7.6 mg/kg | 1.4 mg/kg | 0.009 µM | 3 mg/kg | 5.5 | – | – |
| NC(=O)[C@@H]1CCCN1C(=O)[C@H](Cc1ccc([N+](=O)[O-])cc1)NC(=O)CNC(=O)[C@@H](CCCN=C(N)N)NC(=O)[C@@H](N)Cc1ccc(O)cc1 | 35 mg/kg | 5.7 mg/kg | 0.132 µM | 4.9 mg/kg | 5.5 | – | – |
| NC(=O)[C@@H]1CCCN1C(=O)[C@H](Cc1ccc([N+](=O)[O-])cc1)NC(=O)CNC(=O)[C@@H](CSCCS(=O)(=O)[O-])NC(=O)[C@@H](N)Cc1ccc(O)cc1.[Na+] | – | 0.1 mg/kg | 0.0036 µM | – | 4 | – | – |
| N=C(N)N[C@@H](Cc1ccc(O)cc1)C(=O)N[C@H](CCC(=O)O)C(=O)NCC(=O)N[C@@H](Cc1ccc([N+](=O)[O-])cc1)C(=O)N1CCC[C@H]1C(N)=O | 5.3 mg/kg | 0.5 mg/kg | 0.414 µM | 0.3 mg/kg | 1.2 | – | – |
| Cl.NC(=O)[C@@H]1CCCN1C(=O)[C@H](Cc1ccc([N+](=O)[O-])cc1)NC(=O)CNC(=O)[C@@H](CS(=O)(=O)O)NC(=O)[C@@H](N)Cc1ccc(O)cc1 | 19 mg/kg | 5.9 mg/kg | 0.0894 µM | – | – | – | – |
| C[S+](C)CC[C@@H](NC(=O)[C@H](Cc1ccc(O)cc1)N=C(N)N)C(=O)NCC(=O)N[C@@H](Cc1ccc([N+](=O)[O-])cc1)C(=O)N1CCC[C@H]1C(N)=O.Cl.Cl | 10.9 mg/kg | 0.5 mg/kg | 0.525 µM | 1.1 mg/kg | 4.2 | – | – |
| CSCC[C@H](NC(=O)[C@@H](N)Cc1ccc(O)cc1)C(=O)NCC(=O)N[C@@H](Cc1ccc([N+](=O)[O-])cc1)C(=O)N1CCC[C@H]1C(N)=O (H-YMG[Phe(4-NO2)]P-NH2) | 1.6 mg/kg | 0.1 mg/kg | 0.0018 µM | 0.4 mg/kg | 1.2 | – | – |
| NC(=O)[C@@H]1CCCN1C(=O)[C@H](Cc1ccc([N+](=O)[O-])cc1)NC(=O)CNC(=O)[C@@H](CSS(=O)(=O)O)NC(=O)[C@@H](N)Cc1ccc(O)cc1 (H-Y[X1]G[Phe(4-NO2)]P-NH2) | 9.7 mg/kg | 0.5 mg/kg | 0.0075 µM | 0.4 mg/kg | 3.9 | – | – |
| C[S+](C)CC[C@@H](NC(=O)[C@@H](N)Cc1ccc(O)cc1)C(=O)NCC(=O)N[C@@H](Cc1ccc([N+](=O)[O-])cc1)C(=O)N1CCC[C@H]1C(N)=O.Cl.Cl (H-Y[X2]G[Phe(4-NO2)]P-NH2) | – | 8.1 mg/kg | 0.0612 µM | 3.1 mg/kg | – | 3.3 | – |
| Cl.NC(=O)[C@@H]1CCCN1C(=O)[C@H](Cc1ccc([N+](=O)[O-])cc1)NC(=O)CNC(=O)[C@@H](CCS(=O)(=O)O)NC(=O)[C@@H](N)Cc1ccc(O)cc1 (H-Y[X3]G[Phe(4-NO2)]P-NH2) | 18.6 mg/kg | 3.5 mg/kg | 0.807 µM | 3.1 mg/kg | 4.2 | – | – |
| N=C(N)NCCC[C@@H](NC(=O)[C@H](Cc1ccc(O)cc1)NC(=N)N)C(=O)NCC(=O)N[C@@H](Cc1ccc([N+](=O)[O-])cc1)C(=O)N1CCC[C@H]1C(N)=O ({Tyr(Nα-amidino)}-[dR]G[Phe(4-NO2)]P-NH2) | – | 0.8 mg/kg | 0.42 µM | 1.3 mg/kg | 4.6 | – | 25 mg/kg |
| CN1CC[C@]23c4c5ccc(O)c4O[C@H]2[C@@H](O)C=C[C@H]3[C@H]1C5 [MORPHINE] | – | 0.5 mg/kg | – | – | – | – | – |
